The source made the active and inactive calls. The calls are words filed in the database; no cut-off is given here.
What was measured:
[1] = molecular target: T1, Free fatty acid receptor 4 (Homo sapiens) (UniProt Q5NUL3); assay: Agonist activity at human GPR120 expressed in CHO-FlpIn cells after 15 mins by DMR assay relative to control; type: cell-based
T1 sequence (whole entry): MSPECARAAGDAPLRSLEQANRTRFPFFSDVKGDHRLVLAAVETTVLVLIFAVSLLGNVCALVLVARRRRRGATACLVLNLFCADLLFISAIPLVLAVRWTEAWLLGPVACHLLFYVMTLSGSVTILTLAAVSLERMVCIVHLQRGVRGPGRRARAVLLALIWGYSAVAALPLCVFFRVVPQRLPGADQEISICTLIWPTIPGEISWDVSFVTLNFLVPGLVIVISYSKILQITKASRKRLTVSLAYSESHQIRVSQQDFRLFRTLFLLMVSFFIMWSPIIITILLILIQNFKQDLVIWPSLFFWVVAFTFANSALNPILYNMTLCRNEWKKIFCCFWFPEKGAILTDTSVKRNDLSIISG
Summary of the method: (§1)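 Cryopreserved CHO FlpIn cells stably expressing human or mouse GPR120 were seeded 48 h before assay, serum-starved for 24 h, then held 2 h in HBSS/20 mM HEPES/0.01% BSA (pH 7.4) with 0.5% DMSO. DMR was read over a 10 min baseline and for 15 min after addition. Runs were in duplicate, 10 points, 16 μM to 0.8 nM final, as % of maximal control agonist.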

[2] = molecular target: Free fatty acid receptor 1 (Mus musculus) (UniProt Q76JU9); assay: Agonist activity at mouse GPR40 expressed in HEK293 cells assessed as increase in intracellular calcium level after 5 mins by FLUO-4-AM dye-based FLIPR assay relative to control; type: functional, cell-based
Free fatty acid receptor 1 (Mus musculus), sequence (Q76JU9 whole entry): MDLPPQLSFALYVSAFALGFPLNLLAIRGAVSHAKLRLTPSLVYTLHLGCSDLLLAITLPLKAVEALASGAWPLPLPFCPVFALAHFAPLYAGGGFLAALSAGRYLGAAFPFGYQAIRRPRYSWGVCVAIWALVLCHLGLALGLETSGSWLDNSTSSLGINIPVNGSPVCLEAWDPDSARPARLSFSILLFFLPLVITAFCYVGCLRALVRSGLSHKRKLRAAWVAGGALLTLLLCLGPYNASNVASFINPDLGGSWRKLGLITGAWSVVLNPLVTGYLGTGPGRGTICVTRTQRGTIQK
Summary of the method: (§2)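 HEK293s cells stably expressing mouse GPR40 were seeded 24 h before assay and loaded for 1 h with calcium 3/Fluo-4 AM in HBSS, 20 mM HEPES, 0.01% BSA, 2.5 mM probenecid, pH 7.4. FLIPR Tetra took 10 baseline reads, then read for 5 min after addition. Runs were in duplicate, 9 points, 100 μM to 7 nM final, as % of maximal eladic acid control.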

[3] = Protein binding in mouse plasma assessed as unbound fraction after 24 hrs by equilibrium dialysis; type: ADME, cell-free
[4] = Clearance in mouse at 2.5 mg/kg, iv after 24 hrs; type: ADME, organism-based; conditions: in vivo
[5] = Volume of distribution at steady state in mouse at 2.5 mg/kg, iv after 24 hrs; type: ADME, organism-based; conditions: in vivo, read-out: Vdss
[6] = Cmax in mouse at 5 mg/kg administered through oral gavage after 24 hrs; type: ADME, organism-based; parameters: dose 5 mg/kg, route oral; conditions: in vivo
[7] = (§3) Oral bioavailability in mouse at 5 mg/kg after 24 hrs; type: ADME, organism-based; conditions: in vivo
[8] = Ratio of drug level in mouse brain to blood at 5 mg/kg administered through oral gavage after 2 hrs; type: ADME, organism-based
[9] = Ratio of unbound drug level in mouse brain to blood at 5 mg/kg administered through oral gavage after 2 hrs
Mus musculus [10] = assay: Antidiabetic activity in GPR120 knockout mouse assessed as reduction in glucose excursion at 100 mg/kg administered through oral gavage 30 mins prior to glucose challenge measured after 90 mins by OGTT; type: functional, organism-based
Summary of the method: (§4)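 OGTT used in-house C57BL/6J mice aged 10–11 weeks. GPR120 knockout and wild-type controls were bred in house, back-crossed onto C57BL/6J, and used at 9–10 weeks. Compound was given as a suspension: a concentrated stock was made at rt the day before and diluted on study day to the dosing concentrations.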

[11] = molecular target: T2, Free fatty acid receptor 4 (Mus musculus, UniProt Q7TMA4); assay: Agonist activity at mouse GPR120 expressed in CHO-FlpIn cells after 15 mins by DMR assay; type: cell-based; summary of the method: as §1
T2 sequence (Q7TMA4 whole entry): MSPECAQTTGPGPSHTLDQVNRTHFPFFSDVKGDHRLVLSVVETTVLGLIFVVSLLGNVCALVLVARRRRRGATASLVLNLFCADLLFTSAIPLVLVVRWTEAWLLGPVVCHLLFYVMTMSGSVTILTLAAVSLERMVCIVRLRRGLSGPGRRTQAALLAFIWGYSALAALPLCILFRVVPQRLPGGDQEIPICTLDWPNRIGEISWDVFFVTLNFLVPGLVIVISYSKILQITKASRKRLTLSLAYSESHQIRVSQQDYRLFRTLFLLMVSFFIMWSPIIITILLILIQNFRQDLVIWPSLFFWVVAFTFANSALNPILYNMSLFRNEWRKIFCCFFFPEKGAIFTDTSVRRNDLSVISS

[12] = molecular target: T3, Free fatty acid receptor 4 (Mus musculus) (UniProt Q7TMA4); assay: Agonist activity at mouse GPR120 expressed in CHO-FlpIn cells after 15 mins by DMR assay relative to control; type: cell-based; summary of the method: as §1
T3 sequence (whole entry): T2 sequence (Q7TMA4 whole entry)

[13] = Ratio of unbound drug level in wild-type mouse brain to blood at 100 mg/kg administered through oral gavage 30 mins prior to glucose challenge measured after 90 mins
[14] = molecular target: T4, Free fatty acid receptor 4 (Homo sapiens, UniProt Q5NUL3); assay: Agonist activity at human GPR120 expressed in CHO-FlpIn cells after 15 mins by DMR assay; type: cell-based; summary of the method: as §1
T4 sequence (Q5NUL3 whole entry): T1 sequence (whole entry)

[15] = molecular target: Free fatty acid receptor 1 (Mus musculus, UniProt Q76JU9); assay: Agonist activity at mouse GPR40 expressed in HEK293 cells assessed as increase in intracellular calcium level after 5 mins by FLUO-4-AM dye-based FLIPR assay; type: functional, cell-based; summary of the method: as §2
Free fatty acid receptor 1, sequence (Q76JU9 whole entry): as the sequence (Q76JU9 whole entry) above

[16] = Octanol-buffer partition coefficient, log D of the compound at pH 7.4 after 30 mins by LC-UV based shake-flask method
Mus musculus [17] = assay: Toxicity in mouse at 150 mg/kg, po after 2 hrs; type: organism-based; conditions: in vivo
[18] = Drug uptake in mouse blood at 150 mg/kg, po after 2 hrs; type: ADME, organism-based; conditions: read-out: Drug uptake
Mus musculus [19] = assay: Toxicity in mouse at 300 mg/kg, po after 1 hr; type: organism-based; conditions: in vivo
[20] = Drug uptake in mouse blood at 300 mg/kg, po after 1 hr; type: ADME, organism-based; conditions: read-out: Drug uptake
[21] = Drug uptake in mouse brain at 300 mg/kg, po after 1 hr; type: ADME, organism-based; conditions: read-out: Drug uptake
[22] = Apparent permeability across apical to basolateral side in human Caco2 cells; conditions: Caco-2
MDR1 = assay: Efflux ratio of permeability in MDCK2-MDR1 cells at 10 uM; conditions: dog, MDCK-MDR1
[23] = molecular target: 3',5'-cyclic-AMP phosphodiesterase 4D (Homo sapiens, UniProt Q08499); assay: Inhibition of phosphodiesterase 4D (unknown origin)
3',5'-cyclic-AMP phosphodiesterase 4D, sequence (Q08499 whole entry): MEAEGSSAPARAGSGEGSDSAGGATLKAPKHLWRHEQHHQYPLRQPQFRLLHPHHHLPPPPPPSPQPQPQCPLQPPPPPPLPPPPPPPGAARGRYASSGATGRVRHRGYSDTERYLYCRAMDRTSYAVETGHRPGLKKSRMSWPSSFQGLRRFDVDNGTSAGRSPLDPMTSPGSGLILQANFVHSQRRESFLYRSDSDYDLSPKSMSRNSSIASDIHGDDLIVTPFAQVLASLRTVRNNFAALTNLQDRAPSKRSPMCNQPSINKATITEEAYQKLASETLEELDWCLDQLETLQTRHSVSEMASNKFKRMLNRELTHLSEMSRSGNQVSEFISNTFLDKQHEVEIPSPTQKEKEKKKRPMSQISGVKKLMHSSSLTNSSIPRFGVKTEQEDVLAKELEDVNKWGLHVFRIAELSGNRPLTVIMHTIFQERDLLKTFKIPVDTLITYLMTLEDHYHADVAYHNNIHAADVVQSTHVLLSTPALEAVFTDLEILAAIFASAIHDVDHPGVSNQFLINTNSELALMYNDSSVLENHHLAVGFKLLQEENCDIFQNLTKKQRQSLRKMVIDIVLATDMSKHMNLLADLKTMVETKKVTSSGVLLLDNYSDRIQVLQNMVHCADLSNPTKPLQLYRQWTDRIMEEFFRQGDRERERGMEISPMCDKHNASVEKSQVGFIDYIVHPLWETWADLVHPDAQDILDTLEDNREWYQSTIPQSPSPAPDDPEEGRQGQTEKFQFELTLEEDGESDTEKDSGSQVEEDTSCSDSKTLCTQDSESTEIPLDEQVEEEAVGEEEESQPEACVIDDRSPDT

[24] = Cmax in mouse blood at 50 mg/kg, po; type: ADME, organism-based; parameters: dose 50 mg/kg, route oral
Mus musculus [25] = assay: Toxicity in mouse at 50 mg/kg, po; type: organism-based; conditions: in vivo
[26] = Drug uptake in mouse brain at 50 mg/kg, po after 2 hrs; type: ADME, organism-based; conditions: read-out: Drug uptake
Mus musculus [27] = assay: as §3; type: ADME, organism-based; conditions: in vivo, 24 h
[28] = Clearance in mouse at 1 mg/kg, iv after 24 hrs; type: ADME, organism-based; conditions: in vivo
[29] = Volume of distribution at steady state in mouse at 1 mg/kg, iv after 24 hrs; type: ADME, organism-based; conditions: in vivo, read-out: Vdss
Mus musculus [30] = assay: Antidiabetic activity in C57BL/6J mouse assessed as reduction in glucose excursion at 100 mg/kg administered through oral gavage 30 mins prior to glucose challenge measured after 90 mins by OGTT relative to control; type: functional; parameters: scale not given: the % may be the effect or the level left; summary of the method: as §4
Mus musculus [31] = assay: Antidiabetic activity in wild-type mouse assessed as reduction in glucose excursion at 100 mg/kg administered through oral gavage 30 mins prior to glucose challenge measured after 90 mins by OGTT relative to control; type: functional; parameters: scale not given: the % may be the effect or the level left; summary of the method: as §4
Adenosine receptor A2a = Adenosine receptor A2a (Homo sapiens, UniProt P29274); assay: Inhibition of Adenosine A2A receptor (unknown origin)
Adenosine receptor A2a, sequence (P29274 whole entry): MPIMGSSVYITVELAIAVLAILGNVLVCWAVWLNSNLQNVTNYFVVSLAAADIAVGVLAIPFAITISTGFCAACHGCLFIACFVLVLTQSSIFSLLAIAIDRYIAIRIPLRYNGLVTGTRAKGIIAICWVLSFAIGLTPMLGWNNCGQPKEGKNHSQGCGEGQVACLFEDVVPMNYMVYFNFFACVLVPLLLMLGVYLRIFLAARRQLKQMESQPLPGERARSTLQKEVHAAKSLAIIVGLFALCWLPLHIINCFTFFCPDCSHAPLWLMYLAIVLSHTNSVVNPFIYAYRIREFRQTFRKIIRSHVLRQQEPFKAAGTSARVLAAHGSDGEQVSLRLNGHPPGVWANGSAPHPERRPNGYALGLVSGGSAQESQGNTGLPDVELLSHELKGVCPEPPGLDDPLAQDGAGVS

[32] = Ratio of unbound drug level in GPR120 knockout mouse brain to blood at 100 mg/kg administered through oral gavage 30 mins prior to glucose challenge measured after 90 mins; conditions: in vivo, 1.5 h

Row | SMILES | Efficacy [1] [%] | Efficacy [2] [%] | fraction unbound at 24 h [3] | clearance [4] [mL/min/kg] | Vd [5] [L/kg] | Cmax [6] [µM] | bioavailability [7] [%] | Kp at 2 h [8] | Activity (Mus musculus [10]) | EC50 [11] [nM] | Efficacy [12] [%] | EC50 [14] [nM] | EC50 [15] [nM] | logD at 0.5 h [16] | Activity (Mus musculus [17]) | Kp uu at 2 h ([9]; brain/blood) | Papp A→B [22] [×10⁻⁶ cm/s] | efflux ratio at 10 µM (MDR1) | also measured
1 | Cc1ccc(-n2nc(C)c3ccc(-c4ccc([C@H]5C[C@@H]5C(=O)O)cc4)cc32)cc1 | 100 | 1 | 0.0049 | 9.6 | 1.2 | 7.9 | 136 | 0.82 | inactive | 510 | 91 | – | – | – | – | – | – | – | Kp uu at 2 h ([9]; brain): 0.22; Kp uu at 1.5 h ([13]; brain): 0.27
2 | COc1nn(-c2ccccn2)c2cc(-c3ccc([C@H]4C[C@@H]4C(=O)O)cc3)ccc12 | 102 | 1 | 0.0048 | 9.3 | 1.5 | 5.4 | 126 | 2.3 | – | 410 | 99 | 470 | > 100000 | 3.8 | Non-Toxic | 0.86 | 31 | 2 | concentration at 2 h [18]: 126 µM; Activity (Mus musculus [19]): Toxic; concentration at 1 h [20]: 284 µM; concentration at 1 h [21]: 207 µM; IC50 [23]: 1600 nM
3 | COc1nn(-c2ccccn2)c2cc(-c3ccc([C@H]4C[C@@H]4C(=O)O)cc3)cc(F)c12 | 93 | 19 | 0.0053 | 5.2 | 1 | 8.2 | – | 2 | – | 620 | 103 | 510 | > 100000 | 3.8 | Toxic | 0.45 | 29 | 0.59 | Cmax [24]: 97 µM; Activity (Mus musculus [25]): Non-Toxic; concentration at 2 h [26]: 147 µM; F (Mus musculus [27]): 159%
4 | COc1nn(-c2ccc(C)cc2)c2cc(-c3ccc([C@H]4C[C@@H]4C(=O)O)cc3)cc(F)c12 | 115 | 11 | 0.0011 | 0.4 | 0.7 | 5 | 19 | 0.44 | – | 17 | 176 | 78 | > 100000 | > 4.2 | – | – | – | – | –
5 | Cc1ccc(-n2nc(C)c3cnc(-c4ccc([C@H]5C[C@@H]5C(=O)O)cc4F)cc32)nc1 | 66 | 2 | 0.021 | – | – | 3.3 | 131 | 0.37 | inactive | 1000 | 79 | 740 | > 100000 | 2.6 | – | 0.14 | 76 | 2.8 | clearance [28]: 13 mL/min/kg; Vd [29]: 2.4 L/kg; Activity (Mus musculus [30]): 45%; Activity (Mus musculus [31]): 47%; Ki (Adenosine receptor A2a): 1700 nM; Kp uu at 1.5 h ([13]; brain/blood): 0.12; Ratio [32]: 0.12
